Screening results (PubChem)
TAAR1 antag: human TAAR1 antagonism. Q96RJ0. CHO RD-HGA16 TAAR1, Fluo-8 calcium fluorescence, antagonist. inhibition, % at 3 µM. 1.5% of 360,000 active;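 active = inhibition above a per-plate cutoff, the mean inhibition of test compounds on that plate plus 3 SD, cut at about 49% in these data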;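 also: 0% = DMSO plus EC80 beta-PEA response and 100% = DMSO alone without agonist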
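Test system: hTAAR1-expressing CHO RD-HGA16 cells, Gα16-coupled; Probe or stimulus: EC80 β-phenethylamine stimulus; Compound dosing: single nominal final test compound concentration of 3 µM; Timing: 140 s kinetic read after compound, 140 s after agonist; Signal: Fluo-8 calcium-sensitive fluorescence; Measure: % inhibition of agonist calcium response; Controls: DMSO and EC80 PEA controls.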
GPR7 antag: blocks human GPR7 receptor signaling | P48145 | GPR7-expressing cells, fluorescence antagonist assay | inhibition, % at 4.4 µM | 1.1% of 290,000 active | AID 1861; in the data active = inhibition above about 16%, passing the limit was not always enough;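 also: cells stimulated with the agonist NPW; 0% = agonist with vehicle and 100% = vehicle without agonist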
Target sequence (P48145 whole entry, looked up): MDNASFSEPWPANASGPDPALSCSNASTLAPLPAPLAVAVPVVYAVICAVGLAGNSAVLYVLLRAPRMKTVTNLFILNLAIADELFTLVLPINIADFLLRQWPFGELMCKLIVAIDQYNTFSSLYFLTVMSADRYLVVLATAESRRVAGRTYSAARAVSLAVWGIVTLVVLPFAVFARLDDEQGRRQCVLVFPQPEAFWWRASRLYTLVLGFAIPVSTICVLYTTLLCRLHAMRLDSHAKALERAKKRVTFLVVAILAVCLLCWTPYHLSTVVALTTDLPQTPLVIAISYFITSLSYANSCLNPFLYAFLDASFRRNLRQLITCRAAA
CHO parental Ca: counter-screen for OX1R antagonists: effect in parental CHO cells | parental CHO-K1, ATP-induced calcium, Fluo-8 fluorescence | inhibition, % at 5.6 µM | 0.63% of 330,000 active | AID 463079;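 active = inhibition above that plate's mean sample inhibition plus 3 SD, cut at about 26% in these data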;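 also: 0% = ATP-challenged DMSO wells and 100% = DMSO wells without ATP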
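test system = CHO parental line | reagent = ATP stimulus | measured by = intracellular calcium via Fluo-8 no-wash fluorescent dye | control set = ATP and no-ATP DMSO wells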
OX1R antag-1: OX1R (human) antagonism; OX1R-expressing cells, FRET antagonist read-out; inhibition, % at 6.6 µM; 1.8% of 330,000 active; AID 485270; in the data active = inhibition mostly above about 38%, no sharp cut-off; inactive = mostly below about 40%;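 also: 0% = agonist challenge alone and 100% = reference antagonist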
TAAR1 agonist: agonists of human TAAR1; Q96RJ0; CHO RD-HGA16 TAAR1, Fluo-8 calcium fluorescence; vehicle wells 0%, saturating PEA agonist 100%; activation, % at 3 µM; 0.99% of 360,000 active; AID 624467;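 active = activation above the mean activation of all test compounds in the run plus 3 SD, cut at about 38% in these data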
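Test system: RD-HGA16 (CHO) cells co-expressing Gα16 and hTAAR1 / Benchmarks: DMSO vehicle as 0%, PEA at EC100 as 100% / Repeats: no replicates (n 1) / Measure: % activation from peak over basal fluorescence ratio, DMSO-to-PEA scaled / Timing: 17-24 h plating, Fluo-8 75 min 37 °C, 30 min RT / Technique: kinetic Fluo-8 calcium fluorescence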
OX1R antag-2: antagonists of human orexin 1 receptor. inhibition, % at 5 µM. AID 434989. 0.43% of 330,000 active. CHO/OX1R cells, Fluo-8 calcium fluorescence, orexin A. O43613;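 active = inhibition above its plate's threshold, mean inhibition of all tested compounds on the plate plus 3 SD, cut at about 37% in these data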;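 also: 0% = orexin A challenge wells and 100% = SB-334867-A antagonist wells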
* hit, by the source's call; · = no result shown. Shown are actives, neighbours in structure and some others; about 4.5% of the full set was active somewhere.

SMILES | TAAR1 antag | GPR7 antag | CHO parental Ca | OX1R antag-1 | TAAR1 agonist | OX1R antag-2
Cc1ccc(S(=O)(=O)N2CCC[C@H]2C(=O)OCc2nc3ccccc3s2)cc1 | -4 | · | · | · | 2 | ·
Cc1ccc(S(=O)(=O)Nc2ccc(C(=O)Nc3ccncc3)cc2)cc1 | -18 | 5 | -5 | 24 | 1 | -2
COc1ccc(CNC(=O)c2cccc3c(-c4cccc(C(N)=O)c4)coc23)cc1OC | 56* | · | · | · | 21 | ·
COc1cccc(OC)c1C(=O)Nc1cccc(NC(=O)c2cccs2)c1 | 2 | -10 | -12 | 17 | 5 | -15
CC1=NNC(=O)/C1=C\c1cn(-c2ccccc2)nc1-c1cccs1 | 86* | 12 | 63* | 28 | 37 | 73*
O=C(Nc1ccc(S(=O)(=O)N2CCCC2)cc1)C1CC(=O)N(CCc2ccccc2)C1 (configuration not stated) | -7 | · | · | · | 4 | ·
O=C(Nc1ccc(Br)cn1)C1CCCN1S(=O)(=O)c1ccccc1 (configuration not stated) | 7 | 3 | -24 | 49* | 4 | -2
CCOC(=O)c1cc(=O)c2c([N+](=O)[O-])ccc(OC)c2o1 | -8 | -3 | -7 | 70* | 0 | 12
OC(c1ccc(F)cc1)c1nc(-c2cc3ccccc3o2)cs1 (configuration not stated) | 75* | · | · | · | 45* | ·
CCCN1CCCCC(NC(=O)c2ccc(Cl)cc2Cl)C1=O (configuration not stated) | 12 | · | · | · | -1 | ·
C[n+]1c2n(c3ccccc31)N=C(c1cc(C(C)(C)C)c(O)c(C(C)(C)C)c1)CS2 | -2 | 70* | 18 | 10 | 6 | -4
CCOC(=O)c1cccc(NC(=O)COc2nsnc2N2CCOCC2)c1 | 50* | 16 | 10 | 18 | 13 | -80
CC(Oc1ccc2ccc(=O)oc2c1)C(=O)NCCN1CCOCC1 (configuration not stated) | -10 | -16 | 2 | 12 | 1 | 6
O=C(Cn1cnc([N+](=O)[O-])n1)NCc1ccccc1 | 2 | 7 | -2 | 72* | 0 | 2
COc1ccc(/C=N/NS(=O)(=O)c2ccccc2)cc1OS(=O)(=O)c1ccccc1 | 1 | -2 | -6 | 10 | 10 | 2
O=C(NCc1ccccc1)c1cc(C2COCCN2C(=O)c2ccc3c(c2)CCO3)on1 (configuration not stated) | 2 | · | · | · | 1 | ·
COc1ccc(NS(=O)(=O)c2ccc(NC(=O)Cc3cccs3)cc2)cc1 | 15 | 4 | 6 | 12 | 41* | 16
COC(=O)c1cc2c(c3c4ccccc4n(S(=O)(=O)c4ccc(OC)cc4)c13)C(=O)N(Cc1ccco1)C2 | -27 | · | · | · | 0 | ·
O=C(/C=C/c1cccc([N+](=O)[O-])c1)Nc1cccc(NC(=O)c2cccs2)c1 | 58* | -14 | -13 | 70* | 11 | -1
C[n+]1cc(C(=O)N2CCCCC2)ccc1/C=C/c1c[nH]c2ccccc12 | 1 | -2 | 5 | 69* | 25 | 0
CCOc1ccccc1C(=O)Nc1cccc2ccccc12 | 21 | -17 | -9 | 53* | 3 | -15
COc1cc(N=c2ssnc2Cl)cc(OC)c1OC | 22 | 9 | -8 | 33 | 42* | -19
Cc1cc2ncc(C(=O)Nc3ccccc3)c(C)n2n1 | -3 | -15 | -15 | 9 | 2 | -22
COc1ccc2cc3cc(C(=O)N4CCCCCC4)oc3nc2c1 | · | 5 | -10 | 57* | · | 2
COc1cccc(CNC(=O)Cc2csc(NC(=O)Nc3ccccc3OC)n2)c1 | 50* | · | -14 | 42* | 11 | -20
COc1ccc2sc(N(CCCN(C)C)C(=O)c3ccc(S(=O)(=O)N4CCc5ccccc5C4)cc3)nc2c1 | 10 | · | -15 | 15 | 40* | -20
COc1ccc2cc(-c3ccccc3)c(=O)oc2c1 | -16 | 1 | -3 | 8 | 6 | -19
Oc1ccc2ccccc2c1C=NCc1ccccc1 | -3 | -6 | -6 | 52* | 8 | -18
